In ChEMBL document CHEMBL4818990, “Insight into the binding mode of HIF-2 agonists through molecular dynamic simulations and biological validation” (Eur J Med Chem, 2021):
pEC50: −log10 of the molar value. Activity calls are given as the source filed them. The calls are words filed in the database; no cut-off is given here.

Legend:
Homo sapiens = species on record: Homo sapiens; assay: Agonist activity at HIF-2 (unknown origin) expressed in bacterial expression system assessed as change in melting temperature at 10 uM measured by thermal shift assay; conditions: filed as agonist
Procedure, shortened: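 HIF-2–ARNT protein complex (1.5M as printed) with 10 μM compound from DMSO stock, final DMSO 0.1%, in 20 mM Tris pH 8.0, 400 mM NaCl. Read on qPCR instrument with thermal-shift dye. Tm from derivative curve; ΔTm = compound Tm minus blank Tm. Four parallel replicates per compound.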

786-0 [1] = assay: (§1) Agonist activity at HIF-2 in human 786-0-HRE-Luc cells assessed as increase in […] intensity measured after 24 hrs by luciferase reporter gene assay; format: cell-based; conditions: filed as agonist
Procedure, shortened: (§2)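 786-O cells stably transduced with lentiviral HRE-driven firefly luciferase (single clone), grown in RPMI-1640 + 10% FBS. Seeded, allowed to attach, then given compound in DMSO (2 and 20 μM, or a concentration series) for 24 h. Luminescence read with a firefly luciferase reagent; triplicate cultures, mean ± s.d.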

786-0 [2] = assay: Cytotoxicity against human 786-0-HRE-Luc cells assessed as inhibition of cell proliferation at 20 uM measured after 24 hrs by CCK8 assay; format: cell-based; conditions: 786-0, 24 h
[3] = as §1; format: cell-based; conditions: 786-0, 24 h; procedure, shortened: as §2
786-0 [4] = assay: Agonist activity at HIF-2 in human 786-0-HRE-Luc cells assessed as increase in […] intensity at 20 uM measured after 24 hrs by luciferase reporter gene assay relative to control; format: cell-based; conditions: filed as agonist; procedure, shortened: as §2
786-0 [5] = assay: Agonist activity at HIF-2 in human 786-0-HRE-Luc cells at 2 uM measured after 24 hrs by luciferase reporter gene assay; format: cell-based; conditions: filed as agonist; procedure, shortened: as §2
786-0 [6] = assay: Agonist activity at HIF-2 in human 786-0-HRE-Luc cells assessed as increase in […] intensity at 6.6 to 20 uM measured after 24 hrs by luciferase reporter gene assay; format: cell-based; conditions: dose 6.6-20 µM; procedure, shortened: as §2
786-0 [7] = assay: Agonist activity at HIF-2 in human 786-0-HRE-Luc cells assessed as increase in […] intensity at 2.2 uM measured after 24 hrs by luciferase reporter gene assay relative to control; format: cell-based; conditions: filed as agonist; procedure, shortened: as §2
786-0 [8] = assay: Cytotoxicity against human 786-0-HRE-Luc cells assessed as inhibition of cell proliferation at 1 uM measured after 24 hrs by CCK8 assay; format: cell-based; conditions: 786-0, 24 h

| Compound | ΔTm (Homo sapiens) [°C] | Activity (786-0 [1]) | also measured |
| --- | --- | --- | --- |
| O=S1(=O)N=C(Nc2ccccc2)c2ccccc21 | 2 | Dose-Dependent Effect | – |
| Cc1cc(C)cc(NC2=NS(=O)(=O)c3ccccc32)c1 | 1.93 | Dose-Dependent Effect | – |
| O=S1(=O)N=C(Nc2cc(Br)cc(Br)c2)c2ccccc21 | 2.52 | Dose-Dependent Effect | Activity (786-0 [2]): Non-Toxic; pEC50 [3]: 5.77; fold change (FC) (786-0 [4]): 1.63 |
| O=S1(=O)N=C(Nc2cc(Cl)cc(Cl)c2)c2ccccc21 | 2.08 | Dose-Dependent Effect | – |
| COc1cc(NC2=NS(=O)(=O)c3ccccc32)cc(OC)c1 | 1.89 | Dose-Dependent Effect | – |
| O=S1(=O)N=C(Nc2cc(F)cc(F)c2)c2ccccc21 | 2.05 | Dose-Dependent Effect | – |

More lines, main results first:

| ΔTm (Homo sapiens) [°C] | Compound | Activity (786-0 [1]) | also measured |
| --- | --- | --- | --- |
| 0.27 | CN(C1=NS(=O)(=O)c2ccccc21)c1cc(C(F)(F)F)cc(C(F)(F)F)c1 | – | – |
| 0.06 | O=S1(=O)N=C(Oc2cc(C(F)(F)F)cc(C(F)(F)F)c2)c2ccccc21 | – | – |
| 0.03 | O=C1N=C(Nc2cc(C(F)(F)F)cc(C(F)(F)F)c2)c2ccccc21 | – | – |
| 2.23 | O=S1(=O)N=C(Nc2cc(C(F)(F)F)cc(C(F)(F)F)c2)c2ccccc21 | – | Activity (786-0 [5]): Active; Activity (786-0 [6]): inactive; pEC50 [3]: 6.36; fold change (FC) (786-0 [7]): 1.41; Activity (786-0 [8]): Toxic |
